{"source": "ChEMBL document CHEMBL2176900", "about": "“Design and synthesis of a novel series of bicyclic heterocycles as potent γ-secretase modulators” (J Med Chem, 2012)", "key": {"[1]": {"assay": "Drug metabolism in human liver microsomes at 1 uM after 15 mins by ion-trap mass spectrophotometry", "format": "ADME, Microsome", "settings": "read-out: Drug metabolism"}, "Rattus norvegicus [2]": {"test_system": "Rattus norvegicus", "assay": "Antialzheimer activity in Sprague-Dawley rat assessed as amyloid beta 37 level in CSF at 10 mg/kg, po at 2 hrs by ELISA relative to control", "format": "functional", "method_in_brief": "(§1)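 Male Sprague-Dawley rats (180-220 g), fasted overnight, were given 10 mg/kg by gastric intubation as a 5 mg/mL suspension in 0.5% methocellulose. At 2, 4, 7 and 25 h, 50 μL CSF was taken from the cisterna magna under isoflurane, then brain was collected. Aβ37/38/40/42 were measured by MesoScale Discovery sandwich immunoassays. Results are mean % change versus T = 0 h, n = 5.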"}, "Canis familiaris [3]": {"test_system": "Canis familiaris", "assay": "Antialzheimer activity in beagle dog assessed as amyloid beta 38 level in cerebrospinal fluid at 20 mg/kg, po at 4 hrs by ELISA relative to control"}, "Rattus norvegicus [4]": {"test_system": "Rattus norvegicus", "assay": "Antialzheimer activity in Sprague-Dawley rat assessed as amyloid beta 37 level in brain at 10 mg/kg, po at 7 hrs by ELISA relative to control", "format": "functional", "method_in_brief": "as §1"}, "Rattus norvegicus [5]": {"test_system": "Rattus norvegicus", "assay": "Antialzheimer activity in Sprague-Dawley rat assessed as amyloid beta 42 level in brain at 10 mg/kg, po at 4 hrs by ELISA relative to control", "format": "functional", "method_in_brief": "as §1"}, "[6]": {"assay": "Plasma concentration in Sprague-Dawley rat at 10 mg/kg, po at 2 hrs by LC-MS/MS analysis", "format": "ADME, organism-based", "parameters": "dose 10 mg/kg, route oral", "method_in_brief": "(§2)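 Overnight-fasted male Sprague-Dawley rats (180–220 g) were given 10 mg/kg by gastric intubation of a 5 mg/mL suspension in 0.5% methocellulose. Blood was collected after decapitation at 2, 4, 7 and 25 h under isoflurane anaesthesia. Plasma compound was measured as in the mouse assay, n = 5.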"}, "[7]": {"assay": "Plasma concentration in beagle dog at 20 mg/kg, po at 4 hrs", "format": "ADME, organism-based, Canis lupus familiaris", "parameters": "dose 20 mg/kg, route oral"}, "Rattus norvegicus [8]": {"test_system": "Rattus norvegicus", "assay": "Antialzheimer activity in Sprague-Dawley rat assessed as amyloid beta 42 level in CSF at 10 mg/kg, po at 2 hrs by ELISA relative to control", "format": "functional", "method_in_brief": "as §1"}, "[9]": {"assay": "Oral bioavailability in Sprague-Dawley rat at 10 mg/kg", "format": "ADME, organism-based", "settings": "in vivo"}, "Rattus norvegicus [10]": {"test_system": "Rattus norvegicus", "assay": "Antialzheimer activity in Sprague-Dawley rat assessed as amyloid beta 40 level in CSF at 10 mg/kg, po at 25 hrs by ELISA relative to control", "format": "functional", "method_in_brief": "as §1"}, "Mus musculus [11]": {"test_system": "Mus musculus", "assay": "Antialzheimer activity in CD1 mouse assessed as amyloid beta 42 level in brain at 30 mg/kg, po at 4 hrs by ELISA relative to control", "format": "functional", "method_in_brief": "(§3)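 Male CD1 SPF mice, fasted overnight, got a single oral dose of 10 or 30 mg/kg. At each time point the right brain hemisphere was homogenized in 0.4% DEA/50 mM NaCl with protease inhibitors and spun at 221300g for 50 min. The supernatant was neutralized with Tris-HCl pH 6.8. Aβ38 or Aβ42 was read by sandwich ELISA with a fluorogenic peroxidase substrate (ex 320/em 420 nm). Results are mean % change versus T = 0 h, n = 4.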"}, "Mus musculus [12]": {"test_system": "Mus musculus", "assay": "Antialzheimer activity in CD1 mouse assessed as amyloid beta 38 level in brain at 10 mg/kg, po at 24 hrs by ELISA relative to control", "format": "functional", "method_in_brief": "as §3"}, "Brain": {"test_system": "Brain", "assay": "Drug uptake in CD1 mouse brain at 30 mg/kg, po at 48 hrs by LC-MS/MS analysis", "format": "ADME, organism-based", "parameters": "dose 30 mg/kg, route oral", "settings": "in vivo, BLD = below limit of detection", "method_in_brief": "(§4)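 Overnight-fasted male CD1 mice received one oral dose (10 or 30 mg/kg) in 20% Captisol. After sacrifice, the left brain hemisphere was stored at −18 °C. Compound level was quantified by a qualified LC-MS/MS method, alongside EDTA plasma spun at 1900g, 4 °C. n = 4 per time point.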"}, "[13]": {"assay": "Inhibition of notch processing up to 10 uM"}, "[14]": {"assay": "Drug uptake in CD1 mouse brain at 10 mg/kg, po at 4 hrs by LC-MS/MS analysis", "format": "ADME, organism-based", "parameters": "dose 10 mg/kg, route oral", "settings": "read-out: Drug uptake", "method_in_brief": "as §4"}, "Cytochrome P450 1A2": {"target": "T1, Cytochrome P450 1A2 (Homo sapiens, UniProt P05177)", "T1 sequence (P05177 whole entry)": "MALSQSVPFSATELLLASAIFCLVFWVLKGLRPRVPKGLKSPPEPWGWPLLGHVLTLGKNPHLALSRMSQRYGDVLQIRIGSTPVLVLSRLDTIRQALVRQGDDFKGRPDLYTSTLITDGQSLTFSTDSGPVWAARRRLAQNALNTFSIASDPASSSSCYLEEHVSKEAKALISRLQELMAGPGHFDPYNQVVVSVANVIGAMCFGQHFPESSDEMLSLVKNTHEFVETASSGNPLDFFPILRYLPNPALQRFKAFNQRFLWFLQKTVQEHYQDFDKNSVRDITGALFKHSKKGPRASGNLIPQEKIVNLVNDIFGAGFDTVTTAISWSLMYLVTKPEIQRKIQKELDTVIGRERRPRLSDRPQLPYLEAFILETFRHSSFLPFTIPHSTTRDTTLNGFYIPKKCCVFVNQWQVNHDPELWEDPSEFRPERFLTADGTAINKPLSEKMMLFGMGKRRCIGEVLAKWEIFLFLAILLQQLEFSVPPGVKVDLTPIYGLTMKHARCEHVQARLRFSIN", "assay": "Inhibition of CYP1A2 in human liver microsomes using phenacetin as substrate", "format": "ADME, Microsome"}, "[15]": {"assay": "Drug uptake in Sprague-Dawley rat brain at 10 mg/kg, po at 4 hrs by LC-MS/MS analysis", "format": "ADME, organism-based", "parameters": "dose 10 mg/kg, route oral", "settings": "read-out: Drug uptake", "method_in_brief": "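Overnight-fasted male Sprague–Dawley rats (180–220 g) were dosed 10 mg/kg by gastric intubation of a 5 mg/mL suspension in 0.5% methocellulose. Rats were anesthetized with isoflurane, CSF was taken from the cisterna magna, then they were decapitated. Brain compound levels were measured as in the mouse assay. n = 5.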"}, "Canis familiaris [16]": {"test_system": "Canis familiaris", "assay": "Antialzheimer activity in beagle dog assessed as amyloid beta 40 level in cerebrospinal fluid at 20 mg/kg, po at 4 hrs by ELISA relative to control"}, "Rattus norvegicus [17]": {"test_system": "Rattus norvegicus", "assay": "Antialzheimer activity in Sprague-Dawley rat assessed as amyloid beta 42 level in CSF at 10 mg/kg, po at 25 hrs by ELISA relative to control", "format": "functional", "method_in_brief": "as §1"}, "Rattus norvegicus [18]": {"test_system": "Rattus norvegicus", "assay": "Antialzheimer activity in Sprague-Dawley rat assessed as amyloid beta 40 level in CSF at 10 mg/kg, po at 7 hrs by ELISA relative to control", "format": "functional", "method_in_brief": "as §1"}, "Cytochrome P450 3A4": {"target": "Cytochrome P450 3A4 (Homo sapiens, UniProt P08684)", "sequence (P08684 whole entry)": "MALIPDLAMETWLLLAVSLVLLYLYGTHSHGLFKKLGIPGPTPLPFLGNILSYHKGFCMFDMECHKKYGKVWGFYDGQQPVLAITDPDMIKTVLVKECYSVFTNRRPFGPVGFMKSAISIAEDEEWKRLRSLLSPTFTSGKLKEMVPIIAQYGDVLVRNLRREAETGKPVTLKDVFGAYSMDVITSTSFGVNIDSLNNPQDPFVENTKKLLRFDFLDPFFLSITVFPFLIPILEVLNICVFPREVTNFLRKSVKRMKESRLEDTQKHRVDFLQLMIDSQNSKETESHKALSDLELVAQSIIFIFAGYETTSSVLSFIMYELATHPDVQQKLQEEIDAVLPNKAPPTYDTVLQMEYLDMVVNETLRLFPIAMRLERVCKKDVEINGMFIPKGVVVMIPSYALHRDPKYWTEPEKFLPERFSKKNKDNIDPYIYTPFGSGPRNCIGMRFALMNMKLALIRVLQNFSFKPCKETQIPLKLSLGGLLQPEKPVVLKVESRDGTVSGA", "assay": "Inhibition of CYP3A4 in human liver microsomes using midazolam as substrate", "format": "ADME, Microsome"}, "Rattus norvegicus [19]": {"test_system": "Rattus norvegicus", "assay": "Antialzheimer activity in Sprague-Dawley rat assessed as amyloid beta 38 level in CSF at 10 mg/kg, po at 25 hrs by ELISA relative to control", "format": "functional", "method_in_brief": "as §1"}, "[20]": {"assay": "Plasma concentration in Sprague-Dawley rat at 10 mg/kg, po at 7 hrs by LC-MS/MS analysis", "format": "ADME, organism-based", "parameters": "dose 10 mg/kg, route oral", "method_in_brief": "as §2"}}, "note": "Calls of active or inactive are those of the source. The calls are words filed in the database; no cut-off is given here.", "data": [{"smiles": "COc1nc(Nc2cccc3c2nc(-c2ccc(F)cc2)n3C)ccc1-n1cnc(C)c1", "values": [{"measurement": "metabolised at 0.25 h, 1 µM", "setting": "[1]", "result": 6, "unit": "%"}, {"measurement": "Activity", "setting": "Rattus norvegicus [2]", "result": 735, "unit": "%"}, {"measurement": "Activity", "setting": "Canis familiaris [3]", "result": 134, "unit": "%"}, {"measurement": "Activity", "setting": "Rattus norvegicus [4]", "result": 620, "unit": "%"}, {"measurement": "Activity", "setting": "Rattus norvegicus [5]", "result": 64, "unit": "%"}, {"measurement": "concentration at 2 h", "setting": "[6]", "result": 4.6, "unit": "µM"}, {"measurement": "concentration at 4 h", "setting": "[7]", "result": 4.1, "unit": "µM"}, {"measurement": "Activity", "setting": "Rattus norvegicus [8]", "result": 65, "unit": "%"}, {"measurement": "bioavailability", "setting": "[9]", "result": 95, "unit": "%"}, {"measurement": "Activity", "setting": "Rattus norvegicus [10]", "result": 83, "unit": "%"}, {"measurement": "Activity", "setting": "Mus musculus [11]", "result": 35, "unit": "%"}, {"measurement": "Activity", "setting": "Mus musculus [12]", "result": 83, "unit": "%"}, {"measurement": "Drug uptake", "setting": "Brain", "result": "BLD"}, {"measurement": "inhibition", "setting": "[13]", "result": "inactive"}, {"measurement": "concentration at 4 h", "setting": "[14]", "result": 2.8, "unit": "µM"}, {"measurement": "IC50", "setting": "Cytochrome P450 1A2", "result": "> 30", "unit": "µM"}, {"measurement": "concentration at 4 h", "setting": "[15]", "result": 2.2, "unit": "µM"}, {"measurement": "Activity", "setting": "Canis familiaris [16]", "result": 89, "unit": "%"}, {"measurement": "Activity", "setting": "Rattus norvegicus [17]", "result": 89, "unit": "%"}, {"measurement": "Activity", "setting": "Rattus norvegicus [18]", "result": 56, "unit": "%"}, {"measurement": "IC50", "setting": "Cytochrome P450 3A4", "result": 8.7, "unit": "µM"}, {"measurement": "Activity", "setting": "Rattus norvegicus [19]", "result": 110, "unit": "%"}, {"measurement": "concentration at 7 h", "setting": "[20]", "result": 4, "unit": "µM"}]}]}
